Here are results for 14 compounds from publication PMC6548570 (Bioorganic & medicinal chemistry, 2019).

In data set [1] the target is sigma-2 (Homo sapiens, UniProt Q5BJF2). Nature of the data set: Radioligand binding assay against sigma-2. The conditions noted are these: for pKi ± SEM Sigma-2: displacement of [3H]-DTG, <5 = not >50% inhibition at 10 μM single concentration. A general note: Loss of bound radioactivity is the signal in a displacement assay; it reports binding, not function.
Data set [2] concerns the target sigma-1 (Homo sapiens, UniProt Q99720). Kind of data set: Radioligand binding assay against sigma-1.
The nature of data set [3]: Mouse liver microsomal. Type of data set: in vitro ADME. The note with it: 37 °C. In short, it runs like this: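 Mouse liver microsomes (0.4 mg/mL) with NADPH in 0.5 M phosphate buffer, test compound at 10 μM. T0 samples quenched at once with 2 volumes ice-cold acetonitrile; others shaken 60 min at 37 °C, then quenched likewise. Verapamil-HCl as control. After centrifugation, parent quantified by UPLC/MS (SRM). % remaining = (60 min/0 min concentration)×100; duplicate runs, mean reported.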
On the technique in general: Liver microsomes are a subcellular fraction often used to study metabolism.

Sequence of sigma-1 (Q99720 whole entry): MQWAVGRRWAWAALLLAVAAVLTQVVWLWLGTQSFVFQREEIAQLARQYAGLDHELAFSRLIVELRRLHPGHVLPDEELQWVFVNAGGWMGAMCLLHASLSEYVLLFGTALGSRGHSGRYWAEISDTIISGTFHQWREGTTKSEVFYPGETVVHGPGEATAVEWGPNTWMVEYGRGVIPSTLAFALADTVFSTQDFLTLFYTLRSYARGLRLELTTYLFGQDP
Sequence of sigma-2 (Q5BJF2 whole entry): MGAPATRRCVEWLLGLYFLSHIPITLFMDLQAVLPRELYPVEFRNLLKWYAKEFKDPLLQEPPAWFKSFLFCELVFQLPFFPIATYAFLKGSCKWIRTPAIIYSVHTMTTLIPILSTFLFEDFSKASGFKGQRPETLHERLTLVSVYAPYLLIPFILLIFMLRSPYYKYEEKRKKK

Consider `CCCn1nc(C(=O)N(C)C)c2c1CCC(OCc1ccc(F)cc1)C2` (stereo not shown) [compound 9, 5-((4-Fluorobenzyl)oxy)-N,N-dimethyl-1-propyl-4,5,6,7-tetrahydro-1H-indazole-3-carboxamide], for which, in data set [1], the “activity against sigma-2 (in words)” value is reported as “completely lost” and the “pKi ± SEM Sigma-2” value is given as less than 5 M. Further, the “activity against sigma-1 (in words)” value in data set [2] is “completely lost”.

Take `CCCn1nc(C(=O)N(C)C)c2c1CCC(NC(=O)c1ccc(F)cc1)C2` (stereo not shown) [compound 13, 5-(4-Fluorobenzamido)-N,N-dimethyl-1-propyl-4,5,6,7-tetrahydro-1H-indazole-3-carboxamide]: in data set [1], the “activity against sigma-2 (in words)” value was “complete loss of activity” and the “pKi ± SEM Sigma-2” value was less than 5 M. Moreover, the “activity against sigma-1 (in words)” value in data set [2] is given as “complete loss of activity”.

As to `O=C(c1c2c(nn1-c1ccccc1)CCC(NCc1ccc(F)cc1)C2)N1CCCCC1` (stereo not shown) [7ba, (5-((4-Fluorobenzyl)amino)-2-phenyl-4,5,6,7-tetrahydro-2H-indazol-3-yl)(piperidin-1-yl)methanone], the “fold more potent against sigma-2 compared to N-1 regioisomer 7aa” value in data set [1] (N-2 vs N-1 regioisomer) was more than 60 fold. In addition, in data set [3], the “consumption by liver microsomes after 60 minutes (in words)” value is recorded as “nearly-completely consumed”. Further, the “fold more potent against sigma-1 compared to N-1 regioisomer 7aa” value in data set [2] (N-2 vs N-1 regioisomer) was “over 5 fold”.

`O=C(c1nn(-c2ccccc2)c2c1CC(NCCc1ccc(C(F)(F)F)cc1)CC2)N1CCCCC1` (stereo not shown) [7ac, (1-Phenyl-5-((4-(trifluoromethyl)phenethyl)amino)-4,5,6,7-tetrahydro-1H-indazol-3-yl)(piperidin-1-yl)methanone]: the “pKi ± SEM Sigma-2” value in data set [1] is less than 5 M.

On to `O=C(c1nn(-c2ccccc2)c2c1CC(NCCc1cccc(O)c1)CC2)N1CCCCC1` (stereo not shown) [7af, (5-((3-Hydroxyphenethyl)amino)-1-phenyl-4,5,6,7-tetrahydro-1H-indazol-3-yl)(piperidin-1-yl)methanone], for which the “pKi ± SEM Sigma-2” value in data set [1] is less than 5 M.

For the compound `O=C(c1nn(-c2ccccc2)c2c1CC(NCc1ccc(F)cc1)CC2)N1CCCCC1` (stereo not shown) [7aa, (5-((4-Fluorobenzyl)amino)-1-phenyl-4,5,6,7-tetrahydro-1H-indazol-3-yl)(piperidin-1-yl)methanone], in data set [1], the “activity against sigma-2 (in words)” value is listed as “no activity” and the “pKi ± SEM Sigma-2” value is given as less than 5 M.

For the compound `O=C(c1nn(Cc2ccccc2)c2c1CC(NCc1ccc(F)cc1)CC2)N1CCCCC1` (stereo not shown) [7ah, (1-Benzyl-5-((4-fluorobenzyl)amino)-4,5,6,7-tetrahydro-1H-indazol-3-yl)(piperidin-1-yl)methanone], the “pKi ± SEM Sigma-2” value in data set [1] is on record as less than 5 M.

As for `O=C(c1c2c(nn1-c1ccccc1)CCC(NCCc1ccc(C(F)(F)F)cc1)C2)N1CCCCC1` (stereo not shown) [7bc, (2-Phenyl-5-((4-(trifluoromethyl)phenethyl)amino)-4,5,6,7-tetrahydro-2H-indazol-3-yl)(piperidin-1-yl)methanone], in data set [1], the “pKi ± SEM Sigma-2” value was less than 5 M.

For `O=C(c1nn(Cc2ccccc2)c2c1CC(NCCc1ccncc1)CC2)N1CCCCC1` (stereo not shown) [7ag, (1-Benzyl-5-((2-(pyridin-4-yl)ethyl)amino)-4,5,6,7-tetrahydro-1H-indazol-3-yl)(piperidin-1-yl)methanone], the “pKi ± SEM Sigma-2” value in data set [1] was less than 5 M.

Consider `O=C(c1nn(-c2ccccc2)c2c1CC(NCc1ccccc1)CC2)N1CCCCC1` (stereo not shown) [7ab, (5-(Benzylamino)-1-phenyl-4,5,6,7-tetrahydro-1H-indazol-3-yl)(piperidin-1-yl)methanone], for which the “consumption by liver microsomes after 60 minutes (in words)” value in data set [3] is “nearly-completely consumed”.

`CCCn1nc(C(=O)N(C)C)c2c1CCC(SCc1ccc(F)cc1)C2` (stereo not shown) [compound 11, 5-((4-Fluorobenzyl)thio)-N,N-dimethyl-1-propyl-4,5,6,7-tetrahydro-1H-indazole-3-carboxamide]: in data set [1], the “activity against sigma-2 (in words)” value is listed as “completely lost” and the “pKi ± SEM Sigma-2” value was less than 5 M. In data set [2], the “activity against sigma-1 (in words)” value was “completely lost”.

Consider `NC(=O)c1ccc(-n2nc3c(c2C(=O)N2CCCCC2)CC(NCCc2ccccc2)CC3)cc1` (stereo not shown) [7bg, 4-(5-(Phenethylamino)-3-(piperidine-1-carbonyl)-4,5,6,7-tetrahydro-2H-indazol-2-yl)benzamide], for which the “pKi ± SEM Sigma-2” value in data set [1] is reported as less than 5 M.

With `CCCn1nc(C(=O)N(C)C)c2c1CCC(NS(=O)(=O)c1ccc(F)cc1)C2` (stereo not shown) [compound 14, 5-((4-Fluorophenyl)sulfonamido)-N,N-dimethyl-1-propyl-4,5,6,7-tetrahydro-1H-indazole-3-carboxamide], in data set [1], the “activity against sigma-2 (in words)” value is listed as “complete loss of activity” and the “pKi ± SEM Sigma-2” value was less than 5 M. In addition, in data set [2], the “activity against sigma-1 (in words)” value is on record as “complete loss of activity”.

As to `O=C(c1c2c(nn1-c1ccc(F)cc1)CCC(NCc1ccc(F)cc1)C2)N1CCCCC1` (stereo not shown) [7bf, (5-((4-Fluorobenzyl)amino)-2-(4-fluorophenyl)-4,5,6,7-tetrahydro-2H-indazol-3-yl)(piperidin-1-yl)methanone], the “selectivity for sigma-1 against sigma-2” value in data set [2] (sigma-1 over sigma-2) is “over 500 fold”.
